Data set [1] is described as follows: Octanol-water partition coefficient, log P of the compound by HPLC analysis. Type of data set: physicochemical. The method in brief: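 Log P was estimated by isocratic reversed-phase HPLC on a Gemini C18 column (5 μm, 4.6 × 150 mm). The mobile phase was MeOH/H2O/2% HCOOH in H2O (55:43:2, w/w) at 1.0 mL/min and 37 °C, with samples dissolved in the mobile phase. Capacity factor K = (t1 − t0)/t0, with t0 taken from D2O. […] At least 5 injections were made.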

Data set [2] concerns Botrytis cinerea. Kind of data set: Antifungal activity against Botryotinia fuckeliana assessed as growth inhibition after 48 hr by NCCLS M27-A broth microdilution method. In kind it is functional, organism-based. The method in brief:
(§1)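 Broth microdilution adapted from the NCCLS M27-A yeast method for conidia-forming filamentous plant pathogens. Growth inhibition was read at 48 h and 72 h for Botrytis cinerea, and at 120 h and 144 h for Phomopsis viticola and P. obscurans. The highest concentration tested was 30 μM. Captan served as the internal standard. Means were compared by ANOVA with Fisher's protected LSD.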
A general note: Dilution methods test growth across graded concentrations, often in twofold steps.

The subject of data set [3] is Botrytis cinerea. The data set is described as follows: Antifungal activity against Botryotinia fuckeliana assessed as growth inhibition after 72 hr by NCCLS M27-A broth microdilution method. In kind it is functional, organism-based. A digest of the protocol: as §1
Data set [4] relates to Phomopsis obscurans. The data set is described as follows: Antifungal activity against Phomopsis obscurans assessed as growth inhibition at 30 uM after 144 hr by NCCLS M27-A broth microdilution method. Conditions: Paraphomopsis obscurans. In kind it is functional, organism-based. The method in brief: as §1
Data set [5] relates to Phomopsis obscurans. Kind of data set: Antifungal activity against Phomopsis obscurans assessed as growth inhibition after 144 hr by NCCLS M27-A broth microdilution method. Type of data set: functional, organism-based. Conditions: Paraphomopsis obscurans. A digest of the protocol:
as §1

For data set [6], the system named is Diaporthe ampelina. Kind of data set: Antifungal activity against Diaporthe ampelina assessed as growth inhibition after 144 hr by NCCLS M27-A broth microdilution method. In kind it is functional, organism-based. A digest of the protocol:
as §1

The test system of data set [7] is Phomopsis obscurans. The data set is described as follows: Antifungal activity against Phomopsis obscurans assessed as growth inhibition after 120 hr by NCCLS M27-A broth microdilution method. In kind it is functional, organism-based. Conditions: Paraphomopsis obscurans. The method in brief: as §1
For data set [8], the system named is Diaporthe ampelina. Kind of data set: Antifungal activity against Diaporthe ampelina assessed as growth inhibition after 120 hr by NCCLS M27-A broth microdilution method. Type of data set: functional, organism-based. A digest of the protocol:
as §1

Data set [9] has as its system Diaporthe ampelina. Kind of data set: Antifungal activity against Diaporthe ampelina assessed as growth inhibition at 30 uM after 144 hr by NCCLS M27-A broth microdilution method. In kind it is functional, organism-based. The method in brief: as §1

Broadly, the logP is a log measure of how a compound divides between an organic and an aqueous phase.

The source made the active and inactive calls. No cut-off for these calls is given here.

As for `CC(C)(O)C(O)Cc1c(O)cc(/C=C/c2ccccc2)cc1O` (centres undefined) [ARAHYPIN-4], the logP in [1] came to 2.59. In addition, the result in [2] and in data set [3] was inactive.

`Oc1ccc(/C=C/c2cccc(O)c2)cc1` [(E)-3,4'-STILBENDIOL]: in data set [1] (read-out: logP), the logP came to 2.08. For the same compound, the result in [4] was Active.

`CC(C)(O)C(O)Cc1c(O)cc(/C=C/c2ccc(O)cc2)cc1O` (centres undefined) [ARAHYPIN-3] had a logP in [1] of 1.59. The outcome in data set [2] and in data set [3] was inactive.

In [1], `Oc1cccc(/C=C/c2ccccc2)c1` [(E)-3-STILBENOL] had a logP of 3.22. Also, the outcome in data set [4] was Active.

With `COc1cccc(CCc2ccc(O)cc2)c1`, the lipophilicity (logP) in data set [1] is on record as 3.07. Moreover, in data set [4], the result was Active.

`CC(C)=CCc1c(O)cc(/C=C/c2ccccc2)cc1O` [CHIRICANINE A] returned a logP in data set [1] of 3.46. Moreover, the outcome in data set [5] and in [6] was Active. Further, the outcome in data set [2], in data set [7] and in data set [3] was inactive.

`CC(C)/C=C/c1c(O)cc(/C=C/c2ccccc2)cc1O` [ARAHYPIN-1]: the log partition coefficient (logP) in data set [1] was found to be 3.71. The outcome in [5], in data set [6] and in data set [7] was Active. For the same compound, the outcome in data set [2] and in data set [3] was inactive.

On to `COc1cc(/C=C/c2ccc(O)cc2)cc(OC)c1` [PTEROSTILBENE], for which the logP in [1] (read-out: logP) was found to be 3.15. For the same compound, the outcome in data set [2], in [4] and in data set [3] was Active.

For the compound `COc1cccc(/C=C/c2ccc(O)cc2)c1` [(E)-5-METHOXY-4'-STILBENOL], the logP in data set [1] is given as 3.14. Further, the result in data set [8] and in data set [4] was Active.

Regarding `CC1(C)C=Cc2c(O)cc(/C=C/c3ccc(O)cc3)cc2O1` [ARAHYPIN-5], the logP in [1] is reported as 3.34. For the same compound, the outcome in data set [2] and in [3] was inactive. Moreover, the result in [6] was Active.

Consider `COc1cc(O)cc(/C=C/c2ccccc2)c1` [PINOSYLVIN METHYL ETHER], for which the logP in data set [1] (read-out: logP) is 3.21. Also, the outcome in data set [8] and in data set [4] was Active.

In the case of `Oc1ccc(/C=C/c2ccccc2)cc1O`, the result in data set [8], in data set [4] and in data set [3] was inactive. For the same compound, in data set [2], the outcome was Active.

As to `CC(C)/C=C/c1c(O)cc(/C=C/C2=CC(=O)OC2CC(=O)O)cc1O` (centres undefined), the logP in [1] (read-out: logP) came to 2.59. The outcome in data set [5], in data set [2], in data set [7] and in data set [3] was inactive.

For `Oc1cc(O)cc(/C=C/c2ccccc2)c1` [PINOSYLVIN], the lipophilicity (logP) in [1] (read-out: logP) came to 2.25. The result in data set [8], in data set [4] and in [3] was inactive. Moreover, the outcome in data set [2] was Active.

Regarding `O=C1C2CC=CCC2C(=O)N1SC(Cl)(Cl)Cl` (centres undefined), in data set [6], the result was Active.

In turn, `CC(C)=CCC/C(C)=C/Cc1c(O)cc(/C=C/c2ccc(O)cc2O)cc1O` [CHLOROPHORIN] returned a lipophilicity (logP) in data set [1] of 3.29. Also, the result in data set [8], in data set [2], in [4] and in data set [3] was Active.

Compound `COc1ccc(/C=C/c2cc(O)cc(O[C@@H]3O[C@H](CO)[C@@H](O)[C@H](O)[C@H]3O)c2)cc1O` [RHAPONTIN] came in with a lipophilicity (logP) in data set [1] of 0.74. For the same compound, the result in data set [4] and in [3] was Active.

With `Oc1ccc(/C=C/c2cc(O)cc(O)c2)cc1` [RESVERATROL], in data set [1] (read-out: logP), the logP was 1.35. Besides, the result in [8], in data set [4] and in [3] was inactive. Also, in [2], the outcome was Active.

Regarding `Oc1cccc(CCc2ccccc2)c1` [3-PHENETHYLPHENOL], the log partition coefficient (logP) in data set [1] is listed as 3.19. Further, the result in data set [8], in data set [9] and in [4] was Active.

Consider `CC(C)(O)C(O)Cc1cc(/C=C/c2cc(O)cc(O)c2)ccc1O` (centres undefined) [ARAHYPIN-2], for which the logP in data set [1] stood at 1.36. Besides, the outcome in data set [5], in [2] and in data set [3] was inactive. In addition, the outcome in data set [7] was Active.

For `CC(C)=CCc1c(O)cc(/C=C/c2ccc(O)cc2)cc1O` [ARACHIDIN-2], the logP in data set [1] (read-out: logP) was determined as 2.56. Besides, the result in data set [5], in data set [2], in data set [7] and in data set [3] was inactive.

As for `CC(C)/C=C/c1c(O)cc(/C=C/c2ccc(O)cc2)cc1O` [ARACHIDIN-3], the logP in data set [1] (read-out: logP) came to 2.83. The outcome in data set [5], in [2], in data set [7] and in data set [3] was inactive.

Consider `COc1ccc(/C=C/c2cc(OC)cc(OC)c2)cc1` [TRISMETHOXYRESVERATROL], for which the logP in data set [1] (read-out: logP) was determined as 4.07. Further, in data set [4], the outcome was Active.

In the case of `CC(C)/C=C/c1c(O)cc(/C=C/c2ccc(O)c(O)c2)cc1O` [ARACHIDIN-1], the logP in data set [1] turned out to be 2.44. The outcome in data set [5], in [2], in data set [7] and in data set [3] was inactive.

In the case of `COc1cc(/C=C/c2ccccc2)cc(OC)c1` [3,5-O-DIMETHYLPINOSYLVIN], the logP in data set [1] (read-out: logP) was found to be 4.15. For the same compound, in data set [4], the outcome was inactive.

The values are drawn from ChEMBL document CHEMBL3045061, “Biological activity of peanut (Arachis hypogaea) phytoalexins and selected natural and synthetic Stilbenoids” (J Agric Food Chem, 2011).
